Laboratory results reported in ChEMBL document CHEMBL3400126, “Benzo-fused lactams from a diversity-oriented synthesis (DOS) library as inhibitors of scavenger receptor BI (SR-BI)-mediated lipid uptake” (Bioorg Med Chem Lett, 2015).

Tests used:
CHO = assay: Cytotoxicity against CHO cells after 24 hrs by CellTiterGlo assay; type: cell-based, Cricetulus griseus; conditions: chinese hamster
Procedure, shortened: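 IdlA[mSR-BI] cells (CHO overexpressing mouse SR-BI) incubated with compound for 24 h; cellular ATP levels read by CellTiter-Glo luminescence.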

[1] = biological target: T1, Scavenger receptor class B member 1 (Mus musculus, UniProt Q61009); assay: Inhibition of mouse SR-B1 overexpressed in CHO cells assessed as inhibition of transfer of the fluorescent lipid DiI from HDL particles to cells after 3 hrs; type: cell-based
T1 sequence (Q61009 whole entry): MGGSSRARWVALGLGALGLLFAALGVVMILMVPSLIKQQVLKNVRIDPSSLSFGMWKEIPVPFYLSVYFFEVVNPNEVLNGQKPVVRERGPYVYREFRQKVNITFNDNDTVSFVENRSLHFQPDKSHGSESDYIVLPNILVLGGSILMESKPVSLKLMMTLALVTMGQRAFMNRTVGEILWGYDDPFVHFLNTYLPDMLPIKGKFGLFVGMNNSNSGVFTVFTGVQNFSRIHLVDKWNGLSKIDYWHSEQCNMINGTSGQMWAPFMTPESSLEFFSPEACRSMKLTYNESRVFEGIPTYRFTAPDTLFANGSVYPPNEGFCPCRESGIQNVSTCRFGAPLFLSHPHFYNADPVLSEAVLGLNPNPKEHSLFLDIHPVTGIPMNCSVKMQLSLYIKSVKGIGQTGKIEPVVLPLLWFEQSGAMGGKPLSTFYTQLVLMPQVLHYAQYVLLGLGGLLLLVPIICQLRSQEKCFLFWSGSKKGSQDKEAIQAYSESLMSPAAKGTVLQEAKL
Procedure, shortened: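 Primary assay: uptake of fluorescent lipid DiI from DiI-labeled HDL particles into IdlA[mSR-BI] cells, i.e. CHO cells overexpressing mouse SR-BI. Read-out is cell-associated DiI fluorescence. Compounds that quenched DiI-HDL fluorescence in a dose-dependent manner were excluded by counterscreen. 1 μM BLT-1 served as positive control.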

IC50 [1] [µM] | Compound | Activity (CHO)
1.6 | C[C@@H]1CN([C@H](C)CO)C(=O)c2cc(NC(=O)Cc3cn(C)c4ccccc34)ccc2O[C@H]1CN(C)Cc1ccccc1 | Non-toxic
10 | C[C@@H]1CN([C@H](C)CO)C(=O)c2cc(NC(=O)Cn3cnnn3)ccc2O[C@H]1CN(C)S(=O)(=O)c1ccc(Cl)cc1 | Non-toxic
2.6 | COc1ccc(CN(C)C[C@@H]2Oc3ccc(NC(=O)Cc4cn(C)c5ccccc45)cc3C(=O)N([C@H](C)CO)C[C@H]2C)cc1 | Non-toxic
> 25 | C[C@H](CO)N1C[C@H](C)[C@H](CN(C)S(=O)(=O)c2ccc(Cl)cc2)Oc2ccc(NC(=O)Cc3cn(C)c4ccccc34)cc2C1=O | Non-toxic
> 25 | C[C@@H]1CN([C@H](C)CO)C(=O)c2cc(NC(=O)C3CCCCC3)ccc2O[C@H]1CN(C)C(=O)c1ccc(Cl)cc1 | Non-toxic
0.18 | C[C@@H]1CN([C@H](C)CO)C(=O)c2cc(NC(=O)C3CCCCC3)ccc2O[C@H]1CN(C)S(=O)(=O)c1ccccc1Cl | Non-toxic
9.2 | C[C@@H]1CN([C@H](C)CO)C(=O)c2cc(NC(=O)Cc3cn(C)c4ccccc34)ccc2O[C@H]1CN(C)C(=O)NC1CCCCC1 | Non-toxic
9.9 | C[C@@H]1CN([C@H](C)CO)C(=O)c2cc(NC(=O)Cc3cn(C)c4ccccc34)ccc2O[C@H]1CN(C)S(C)(=O)=O | Non-toxic
12.3 | C[C@H]1CN([C@@H](C)CO)C(=O)c2cc(NC(=O)Cc3cn(C)c4ccccc34)ccc2O[C@H]1CN(C)S(=O)(=O)c1ccc(Cl)cc1 | Non-toxic
0.91 | C[C@@H]1CN([C@@H](C)CO)C(=O)c2cc(NC(=O)Cc3cn(C)c4ccccc34)ccc2O[C@H]1CN(C)S(=O)(=O)c1ccc(Cl)cc1 | Non-toxic
10 | C[C@@H]1CN([C@@H](C)CO)C(=O)c2cc(NC(=O)Cc3cn(C)c4ccccc34)ccc2O[C@@H]1CN(C)S(=O)(=O)c1ccc(Cl)cc1 | Non-toxic
0.092 | C[C@@H]1CN([C@H](C)CO)C(=O)c2cc(NC(=O)Nc3ccc(F)cc3)ccc2O[C@H]1CN(C)S(=O)(=O)c1ccc(Cl)cc1 | Non-toxic
1.3 | C[C@@H]1CN([C@H](C)CO)C(=O)c2cc(NC(=O)Cc3cn(C)c4ccccc34)ccc2O[C@H]1CN(C)Cc1ccncc1 | Non-toxic
17.4 | C[C@H]1CN([C@@H](C)CO)C(=O)c2cc(NC(=O)Cc3cn(C)c4ccccc34)ccc2O[C@@H]1CN(C)S(=O)(=O)c1ccc(Cl)cc1 | Non-toxic
9.9 | CC(C)NC(=O)Nc1ccc2c(c1)C(=O)N(C(C)C)C[C@@H](C)[C@H](CN(C)S(=O)(=O)c1ccc(Cl)cc1)O2 | Non-toxic
9.2 | C[C@@H]1CN([C@H](C)CO)C(=O)c2cc(NC(=O)Cc3cn(C)c4ccccc34)ccc2O[C@H]1CN(C)CC1CCCCC1 | Non-toxic
 | C[C@@H]1CN([C@H](C)CO)C(=O)c2cc(NC(=O)C3CCCCC3)ccc2O[C@H]1CN(C)S(=O)(=O)c1cccc(Cl)c1 | Non-toxic
> 25 | C[C@@H]1CN([C@H](C)CO)C(=O)c2cc(NC(=O)Cc3cn(C)c4ccccc34)ccc2O[C@H]1CN(C)Cc1ccc(Cl)c(Cl)c1 | Non-toxic
> 25 | CNC[C@@H]1Oc2ccc(NC(=O)Cc3cn(C)c4ccccc34)cc2C(=O)N([C@H](C)CO)C[C@H]1C | Non-toxic
0.35 | C[C@@H]1CN([C@H](C)CO)C(=O)c2cc(NC(=O)NC3CCCCC3)ccc2O[C@H]1CN(C)S(=O)(=O)c1ccc(Cl)cc1 | Non-toxic

IC50 [1] [µM] | Compound | Activity (CHO)
> 25 | CC(C)NC(=O)Nc1cccc2c1O[C@@H](CN(C)S(=O)(=O)c1ccc(Cl)cc1)[C@H](C)CN([C@H](C)CO)C2=O | Non-toxic
0.63 | C[C@@H]1CN([C@H](C)CO)C(=O)c2cc(N(C)C)ccc2O[C@H]1CN(C)S(=O)(=O)c1ccc(Cl)cc1 | Non-toxic
2.1 | C[C@@H]1CN([C@H](C)CO)C(=O)c2cc(NC(=O)C3CC3)ccc2O[C@H]1CN(C)S(=O)(=O)c1ccc(Cl)cc1 | Non-toxic
0.89 | C[C@@H]1CN([C@H](C)CO)C(=O)c2cc(NC(=O)Cc3cn(C)c4ccccc34)ccc2O[C@H]1CN(C)Cc1ccc2c(c1)OCO2 | Non-toxic
0.65 | C[C@@H]1CN([C@H](C)CO)C(=O)c2cc(NC(=O)Cc3cn(C)c4ccccc34)ccc2O[C@H]1CN(C)Cc1ccc(C(F)(F)F)cc1 | Non-toxic
0.3 | COc1ccc(NC(=O)Nc2ccc3c(c2)C(=O)N([C@H](C)CO)C[C@@H](C)[C@H](CN(C)S(=O)(=O)c2ccc(Cl)cc2)O3)cc1 | Non-toxic
> 25 | C[C@@H]1CN([C@H](C)CO)C(=O)c2cc(NC(=O)Nc3ccccc3)ccc2O[C@H]1CN(C)S(=O)(=O)c1ccc(Cl)cc1 | Non-toxic
0.22 | C[C@@H]1CN([C@H](C)CO)C(=O)c2cc(NC(=O)Cc3cn(C)c4ccccc34)ccc2O[C@H]1CN(C)S(=O)(=O)c1ccccc1 | Non-toxic
5 | C[C@@H]1CN([C@H](C)CO)C(=O)c2cc(NC(=O)CCN3CCOCC3)ccc2O[C@H]1CN(C)S(=O)(=O)c1ccc(Cl)cc1 | Non-toxic
> 25 | C[C@@H]1CN([C@H](C)CO)C(=O)c2cc(NC(=O)CCCN(C)C)ccc2O[C@H]1CN(C)S(=O)(=O)c1ccc(Cl)cc1 | Non-toxic
3.2 | C[C@@H]1CN([C@H](C)CO)C(=O)c2cc(NS(=O)(=O)c3ccccc3)ccc2O[C@H]1CN(C)S(=O)(=O)c1ccc(Cl)cc1 | Non-toxic
18 | C[C@@H]1CN([C@H](C)CO)C(=O)c2cc(NC(=O)Cc3cn(C)c4ccccc34)ccc2O[C@H]1CN(C)C | Non-toxic
8 | COC[C@@H](C)N1C[C@@H](C)[C@H](CN(C)S(=O)(=O)c2ccc(Cl)cc2)Oc2ccc(NC(=O)NC(C)C)cc2C1=O | Non-toxic
2 | COc1ccc(S(=O)(=O)N(C)C[C@@H]2Oc3ccc(NC(=O)Cc4cn(C)c5ccccc45)cc3C(=O)N([C@H](C)CO)C[C@H]2C)cc1 | Non-toxic
0.054 | C[C@@H]1CN([C@H](C)CO)C(=O)c2cc(NC(=O)C3CCCCC3)ccc2O[C@H]1CN(C)S(=O)(=O)c1ccc(Cl)cc1 | Non-toxic
14 | C[C@@H]1CN([C@H](C)CO)C(=O)c2cc(NS(=O)(=O)c3ccc(F)cc3)ccc2O[C@H]1CN(C)S(=O)(=O)c1ccc(Cl)cc1 | Non-toxic
> 25 | C[C@@H]1CN([C@H](C)CN)C(=O)c2cc(NC(=O)Cc3cn(C)c4ccccc34)ccc2O[C@H]1CN(C)S(=O)(=O)c1ccc(Cl)cc1 | Non-toxic
> 25 | C[C@@H]1CN([C@H](C)CN(C)C)C(=O)c2cc(NC(=O)Cc3cn(C)c4ccccc34)ccc2O[C@H]1CN(C)S(=O)(=O)c1ccc(Cl)cc1 | Non-toxic
 | C[C@@H]1CN([C@H](C)CO)C(=O)c2cc(NC(=O)Cc3cn(C)c4ccccc34)ccc2O[C@@H]1CN(C)S(=O)(=O)c1ccc(Cl)cc1 | Non-toxic
